In ChEMBL document CHEMBL1129059, “Antitumor properties of some 2-[(dimethylamino)methyl]phenylgold(III) complexes” (J Med Chem, 1996):
“And” between values parts separate entries of the source, which are not always exact repeats. Identical values can stand only once.

Key:
[1] = Range is evaluated. (Highest IC50/Lowest IC50); type: functional
A2780 [2] = assay: Compound was tested for in vitro growth inhibition of Ovarian carcinoma cell line panel A2780; type: functional, cell-based, Homo sapiens
In short: (§1)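 Ovarian lines grown as monolayers in DMEM with 10% FBS, insulin, hydrocortisone and L-glutamine under 6% CO2. Cells were seeded at 3–5 × 10³/well and left to attach overnight. Compounds were freshly dissolved in DMA or water and applied for 96 h in quadruplicate wells. Growth was measured by SRB and reported as IC50.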

A2780 [3] = assay: Compound was tested for in vitro growth inhibition of Ovarian carcinoma cell line panel A2780-R; type: functional, cell-based, Homo sapiens; in short: as §1
[4] = Solubility at 25 degrees Celsius in 1-Octanol; type: physicochemical
In short: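 A sample was tumbled in 1-octanol at 25 °C for 24 h and filtered. An aliquot was evaporated and the residue taken up in dilute aqua regia. Gold content was determined as for the aqueous samples, with indium as internal standard.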

CH1 [5] = assay: Compound was tested for in vitro growth inhibition of Ovarian carcinoma cell line panel CH1-R; type: functional, cell-based; in short: as §1
CH1 [6] = assay: Compound was tested for in vitro growth inhibition of Ovarian carcinoma cell line panel CH1; type: functional, cell-based; in short: as §1
HT-29 = assay: Compound was tested for in vitro growth inhibition of primary panel tumor cell line HT-29/219; type: functional, cell-based, Homo sapiens
In short: (§2)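 Primary-panel lines kept in L15, RPMI 1640 plus pyruvate, or MEM, each with 10% FBS. Cells were seeded at 5×10^4–10^5 cells/mL, preincubated 24 h, then exposed 4 h to 0–200 μg/mL from a 2 mg/mL stock in 10% DMA/PBS. After washout and 72 h further growth, cells were read by SRB. IC50 was the concentration giving 50% survival versus untreated controls.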

HX62 cell line = assay: Compound was tested for in vitro growth inhibition of Ovarian carcinoma cell line panel HX62; type: functional, cell-based, Homo sapiens; in short: as §1
SK-OV-3 [7] = assay: Compound was tested for in vitro growth inhibition of primary panel tumor cell lines SK-OV-3; type: functional, cell-based, Homo sapiens; in short: as §2
SW 1116 = assay: Compound was tested for in vitro growth inhibition of primary panel tumor cell line SW1116; type: functional, cell-based, Homo sapiens; in short: as §2
SK-OV-3 [8] = assay: Compound was tested for in vitro growth inhibition of Ovarian carcinoma cell line panel SK-OV-3; type: functional, cell-based, Homo sapiens; in short: as §1
ZR-75-1 = assay: Compound was tested for in vitro growth inhibition of primary panel tumor cell line ZR-75-1; type: functional, cell-based, Homo sapiens; in short: as §2
HT-1376 = assay: Compound was tested for in vitro growth inhibition of primary panel tumor cell line HT1376; type: functional, cell-based, Homo sapiens; in short: as §2
SW-620 = assay: Compound was tested for in vitro growth inhibition of primary panel tumor cell line SW620; type: functional, cell-based, Homo sapiens; in short: as §2
[9] = Solubility at 25 degrees Celsius in water; type: physicochemical; conditions: buffer
In short: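 5–10 mg sample was tumbled in 5.0 mL water at 25 °C for 24 h and filtered. The solution was diluted as needed and gold was quantified with 1 ppm indium as internal standard.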

Mus musculus [10] = assay: Compound was evaluated for antitumor activity (T/C) in HT1376 carcinoma Xenograft, at a dosage 17.5 mg/kg on day 14; type: functional, organism-based; parameters: dose 17.5 mg/kg
In short: (§3)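 Subcutaneous HT1376 xenografts in nude mice, 6 per treated group and 10 controls. Intraperitoneal dosing as suspensions in 0.5% carboxymethylcellulose/0.9% saline on days 0, 7, 14, 21; tumors measured weekly to day 28. T/C = RTV of treated group / RTV of untreated control group; significance by t-test at the 5% level.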

Mus musculus [11] = assay: Compound was evaluated for antitumor activity (T/C) in HT1376 carcinoma Xenograft, at a dosage 17.5 mg/kg on day 21; type: functional, organism-based; parameters: dose 17.5 mg/kg; in short: as §3
Mus musculus [12] = assay: Compound was evaluated for antitumor activity (T/C) in HT1376 carcinoma Xenograft, at a dosage 17.5 mg/kg on day 28; type: functional, organism-based; parameters: dose 17.5 mg/kg; in short: as §3
Mus musculus [13] = assay: Compound was evaluated for antitumor activity (RTV) in HT1376 carcinoma Xenograft, at a dosage 17.5 mg/kg on day 14; type: functional, organism-based; parameters: dose 17.5 mg/kg
In short: (§4)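 HT1376 tumor fragments implanted subcutaneously in nude mice flanks; mice with established palpable tumors randomized into groups of 6 (controls 10). Compounds given intraperitoneally as suspensions in 0.5% carboxymethylcellulose in 0.9% saline, on days 0, 7, 14 and 21. Tumor dimensions on days 0, 7, 14, 21, 28. RTV = 100(mean tumor volume at assessment)/(mean start volume).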

Mus musculus [14] = assay: Compound was evaluated for antitumor activity (RTV) in HT1376 carcinoma Xenograft, at a dosage 17.5 mg/kg on day 21; type: functional, organism-based; parameters: dose 17.5 mg/kg; in short: as §4
Mus musculus [15] = assay: Compound was evaluated for antitumor activity (RTV) in HT1376 carcinoma Xenograft, at a dosage 17.5 mg/kg on day 28; type: functional, organism-based; parameters: dose 17.5 mg/kg; in short: as §4
Mus musculus [16] = assay: Compound was evaluated for antitumor activity (RTV) in HT1376 carcinoma Xenograft, at a dosage 17.5 mg/kg on day 7; type: functional, organism-based; parameters: dose 17.5 mg/kg; in short: as §4
Mus musculus [17] = assay: Compound was evaluated for antitumor activity (RTV) in HT1376 carcinoma Xenograft, at a dosage 35 mg/kg on day 14; type: functional, organism-based; parameters: dose 35 mg/kg; in short: as §4
Mus musculus [18] = assay: Compound was evaluated for antitumor activity (RTV) in HT1376 carcinoma Xenograft, at a dosage 35 mg/kg on day 21; type: functional, organism-based; parameters: dose 35 mg/kg; in short: as §4
Mus musculus [19] = assay: Compound was evaluated for antitumor activity (RTV) in HT1376 carcinoma Xenograft, at a dosage 35 mg/kg on day 28; type: functional, organism-based; parameters: dose 35 mg/kg; in short: as §4
Mus musculus [20] = assay: Compound was evaluated for antitumor activity (RTV) in HT1376 carcinoma Xenograft, at a dosage 35 mg/kg on day 7; type: functional, organism-based; parameters: dose 35 mg/kg; in short: as §4
Mus musculus [21] = assay: Compound was evaluated for antitumor activity (T/C) in HT1376 carcinoma Xenograft, at a dosage 17.5 mg/kg on day 7; type: functional, organism-based; parameters: dose 17.5 mg/kg; in short: as §3
Mus musculus [22] = assay: Compound was evaluated for antitumor activity (T/C) in HT1376 carcinoma Xenograft, at a dosage 35 mg/kg on day 14; type: functional, organism-based; parameters: dose 35 mg/kg
In short: (§5)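 Nude mice carrying subcutaneous flank HT1376 fragments; treatment began once tumors were established and palpable, randomized into groups of 6 treated and 10 control mice. Dosing was ip as a suspension in 0.5% carboxymethylcellulose in 0.9% saline on days 0, 7, 14 and 21, at the MTD and two 2-fold dilutions. Tumors were measured on days 0-28. RTV = 100(mean volume at assessment)/(mean start volume); T/C = treated RTV/control RTV.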

Mus musculus [23] = assay: Compound was evaluated for antitumor activity (T/C) in HT1376 carcinoma Xenograft, at a dosage 35 mg/kg on day 21; type: functional, organism-based; parameters: dose 35 mg/kg; in short: as §5
Mus musculus [24] = assay: Compound was evaluated for antitumor activity (T/C) in HT1376 carcinoma Xenograft, at a dosage 35 mg/kg on day 28; type: functional, organism-based; parameters: dose 35 mg/kg; in short: as §5
Mus musculus [25] = assay: Compound was evaluated for antitumor activity (T/C) in HT1376 carcinoma Xenograft, at a dosage 35 mg/kg on day 7; type: functional, organism-based; parameters: dose 35 mg/kg; in short: as §5
Mus musculus [26] = assay: Compound was evaluated for antitumor activity (T/C) in HT1376 carcinoma Xenograft, at a dosage 8.75 mg/kg on day 14; type: functional, organism-based; parameters: dose 8.75 mg/kg; in short: as §5
Mus musculus [27] = assay: Compound was evaluated for antitumor activity (T/C) in HT1376 carcinoma Xenograft, at a dosage 8.75 mg/kg on day 21; type: functional, organism-based; parameters: dose 8.75 mg/kg; in short: as §5
Mus musculus [28] = assay: Compound was evaluated for antitumor activity (T/C) in HT1376 carcinoma Xenograft, at a dosage 8.75 mg/kg on day 28; type: functional, organism-based; parameters: dose 8.75 mg/kg; in short: as §5
Mus musculus [29] = assay: Compound was evaluated for antitumor activity (T/C) in HT1376 carcinoma Xenograft, at a dosage 8.75 mg/kg on day 7; type: functional, organism-based; parameters: dose 8.75 mg/kg; in short: as §5
Mus musculus [30] = assay: Compound was evaluated for antitumor activity (RTV) in HT1376 carcinoma Xenograft, at a dosage 8.75 mg/kg on day 14; type: functional, organism-based; parameters: dose 8.75 mg/kg; in short: as §4
Mus musculus [31] = assay: Compound was evaluated for antitumor activity (RTV) in HT1376 carcinoma Xenograft, at a dosage 8.75 mg/kg on day 21; type: functional, organism-based; parameters: dose 8.75 mg/kg; in short: as §4
Mus musculus [32] = assay: Compound was evaluated for antitumor activity (RTV) in HT1376 carcinoma Xenograft, at a dosage 8.75 mg/kg on day 28; type: functional, organism-based; parameters: dose 8.75 mg/kg; in short: as §4
Mus musculus [33] = assay: Compound was evaluated for antitumor activity (RTV) in HT1376 carcinoma Xenograft, at a dosage 8.75 mg/kg on day 7; type: functional, organism-based; parameters: dose 8.75 mg/kg; in short: as §4
[34] = Range is evaluated.; type: functional

Dichloro[2-(dimethylamino)methyl]phenyl-C,N]gold-(III)
Range [1]: 4.6 and 13.3

Malonato[2-(dimethylamino)methyl]phenyl-C,N]gold-(III) [listing 1 of 2 here]
IC50 (A2780 [2]): 2.7 µM | IC50 (A2780 [3]): 16 µM | Solubility [4]: 3570 µM | IC50 (CH1 [5]): 3.3 µM | IC50 (CH1 [6]): 2.7 µM | IC50 (HT-29): 36 µM | IC50 (HX62 cell line): 27 µM | IC50 (SK-OV-3 [7]): 11 µM | IC50 (SW 1116): 80 µM | IC50 (SK-OV-3 [8]): 30 µM | IC50 (ZR-75-1): 36 µM | IC50 (HT-1376): 11 µM | IC50 (SW-620): 67 µM | Solubility [9]: 3580 µM

Malonato[2-(dimethylamino)methyl]phenyl-C,N]gold-(III) [listing 2 of 2 here]
T/C (Mus musculus [10]): 0.88 | T/C (Mus musculus [11]): 0.83 | T/C (Mus musculus [12]): 0.76 | RTV (Mus musculus [13]): 451 | RTV (Mus musculus [14]): 699 | RTV (Mus musculus [15]): 802 | RTV (Mus musculus [16]): 266 | RTV (Mus musculus [17]): 292 | RTV (Mus musculus [18]): 488 | RTV (Mus musculus [19]): 816 | RTV (Mus musculus [20]): 210 | T/C (Mus musculus [21]): 1.01 | T/C (Mus musculus [22]): 0.57 | T/C (Mus musculus [23]): 0.58 | T/C (Mus musculus [24]): 0.77 | T/C (Mus musculus [25]): 0.8 | T/C (Mus musculus [26]): 1 | T/C (Mus musculus [27]): 1.06 | T/C (Mus musculus [28]): 1.17 | T/C (Mus musculus [29]): 1 | RTV (Mus musculus [30]): 513 | RTV (Mus musculus [31]): 894 | RTV (Mus musculus [32]): 1230 | RTV (Mus musculus [33]): 264 | Range [1]: 7.3 and 11.1

Oxalato[2-(dimethylamino)methyl]phenyl-C,N]gold-(III) Hemihydrate [listing 1 of 2 here]
IC50 (A2780 [2]): 3.7 µM | IC50 (A2780 [3]): 35 µM | Solubility [4]: 170 µM | IC50 (CH1 [5]): 13 µM | IC50 (CH1 [6]): 11 µM | IC50 (HT-29): 19 µM | IC50 (HX62 cell line): 30 µM | IC50 (SK-OV-3 [7]): 10 µM | IC50 (SW 1116): 215 µM | IC50 (SK-OV-3 [8]): 42 µM | IC50 (ZR-75-1): 41 µM | IC50 (HT-1376): 10 µM | IC50 (SW-620): 205 µM | Solubility [9]: 430 µM

Oxalato[2-(dimethylamino)methyl]phenyl-C,N]gold-(III) Hemihydrate [listing 2 of 2 here]
Range [34]: 11.4 | Range [1]: 21.5
